PMC4646424 (Journal of medicinal chemistry, 2015)
Read-outs that look alike come from different tables or passages of the source.

Tests used:
[1] = cited from earlier work; for Known aggregator status: previously reported
[2] = target: monoamine oxygenase B (MAOB); conditions: read-out: Inhibition of MAOB; cited from earlier work
[3] = Particle formation by dynamic light scattering; assay type: physicochemical; conditions: for DLS detected (concentration at which particles were detected) / DLS particle radius: dynamic light scattering; for DLS particle radius: at the concentration detected
Procedure, shortened: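 Particle formation was measured by dynamic light scattering following an earlier published method, with each test compound in buffer both without and with 0.01% Triton X-100. Read-outs were scattering intensity and average particle radius. For selected compounds, critical aggregation concentration was found by tracking scattering intensity as concentration rose, using three independent experiments. Forming aggregator-type particles was a required criterion.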

[4] = target: AmpC β-lactamase (Escherichia coli, UniProt P00811); assay: AmpC β-lactamase inhibition with and without Triton X-100; assay type: biochemical; conditions: for IC50: 1% DMSO
Procedure, shortened: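 AmpC β-lactamase activity was measured following an earlier published method, with final DMSO at 1% in all samples. Concentration-response curves were run with and without 0.01% Triton X-100. Where detergent fully reversed inhibition, only the highest inhibitor concentration was tested. Values are means of duplicate samples from two independent experiments. Detergent-sensitive inhibition with IC50 better than 100 µM was one criterion for classing a compound as an aggregator.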

[5] = target: cholesterol ester transferase protein (CETP); conditions: read-out: Inhibition of CETP; cited from earlier work
[6] = read-out: AmpC IC50 no Triton, no Triton X-100
[7] = read-out: AmpC IC50 plus Triton, plus 0.01% Triton X-100

Chain of AmpC β-lactamase (P00811 20-377): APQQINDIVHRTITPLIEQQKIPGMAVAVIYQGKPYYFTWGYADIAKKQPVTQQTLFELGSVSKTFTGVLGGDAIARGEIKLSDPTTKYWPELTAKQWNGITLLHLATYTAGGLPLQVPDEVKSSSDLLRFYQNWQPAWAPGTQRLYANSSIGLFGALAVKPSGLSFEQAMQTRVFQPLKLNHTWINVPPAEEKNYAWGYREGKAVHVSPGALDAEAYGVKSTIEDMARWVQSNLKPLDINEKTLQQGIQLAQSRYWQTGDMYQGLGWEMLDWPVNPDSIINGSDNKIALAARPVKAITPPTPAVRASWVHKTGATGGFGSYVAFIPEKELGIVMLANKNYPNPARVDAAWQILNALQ

Row | Compound | IC50 [4, 6] [µM] | IC50 [4, 7] [µM] | DLS detected (concentration at which particles were detected) [3] [µM] | DLS particle radius [3] [nm] | other results
1 | CC(=O)c1c(O)c(C)c(O)c(Cc2c(O)c3c(c(C(=O)/C=C/c4ccccc4)c2O)OC(C)(C)C=C3)c1O [Rottlerin] |  |  |  |  | Known aggregator status [1]: known aggregator at micromolar concentrations
2 | COc1ccc2c(=O)cc(-c3ccc(C)cc3)oc2c1 [CHEMBL17052] |  |  |  |  | IC50 [2]: 11.3 µM; Colloid formation by DLS ([3]; up to concentrations of at least 200 µM (Table 2)): does not form colloids
3 | Cc1ccc(-c2noc(CN(C(=O)C(c3ccccc3)c3ccccc3)C(C)C)n2)cc1 [CHEMBL1304694] | 8 | > 100 | 20 | 456 | 
4 | Cc1cc(NS(=O)(=O)c2ccc(NC(=O)COc3c(C)cc(Br)cc3C)cc2)no1 [CHEMBL1333273] | 146 | > 400 | 100 | 49 | 
5 | CN(CCC#N)C(=O)c1cc2c(s1)-c1ccccc1SC2 [CHEMBL1565380] | 184 | > 400 | 100 | 71 | 
6 | CNC(=O)c1cc(Oc2ccc(NC(=O)Nc3ccc(Cl)c(C(F)(F)F)c3)cc2)ccn1 [sorafenib] |  |  |  |  | CAC (critical aggregation concentration) ([1]; in biochemical buffer and in cell culture): 3.5 µM; Known aggregator status [1]: strong aggregators
7 | COc1ccc(OC(C)C(=O)N(C)Cc2nc(-c3ccc(OC)cc3)no2)cc1 (stereo not shown) [CHEMBL1508601] | 235 | > 400 | 100 | 62 | 
8 | C=CCOC(=O)c1[nH]c2c(c1C)C(=O)CC(c1ccco1)C2 (stereo not shown) [CHEMBL1359872] | 10 | > 100 | 10 | 405 | 
9 | Cc1ccccc1OCC(=O)Nc1ccc(-c2nc3cc(Cl)ccc3o2)cc1 [CHEMBL261275] | 7 | > 100 | 4 | 2312 | Effect of 0.01% Triton X-100 on β-lactamase inhibition ([4]; addition of 0.01% Triton X-100): fully abrogated; IC50 [5]: 21 µM
10 | C[C@]12CC[C@@H]3c4ccc(O)cc4C[C@@H](CCCCCCCCC[S+]([O-])CCCC(F)(F)C(F)(F)F)[C@H]3[C@@H]1CC[C@@H]2O (stereo partly shown) [fulvestrant] |  |  |  |  | Known aggregator status [1]: strong aggregators
11 | Nc1sc2c(c1C(=O)c1ccc(Cl)cc1)CCCC2 [CHEMBL57997] | 12.7 | > 100 | 21 | 270 | 
12 | CCOC(=O)c1c(-c2ccc(C)o2)csc1NC(=O)CSc1ncn[nH]1 [CHEMBL1347854] | 29 | > 100 | 10 | 115 | 
